In ChEMBL document CHEMBL4261499, “Chiral disubstituted piperidinyl ureas: a class of dual diacylglycerol lipase-α and ABHD6 inhibitors” (Medchemcomm, 2017):
The source made the active and inactive calls. The calls are words filed in the database; no cut-off is given here.

Tests used:
[1] = molecular target: T1, Monoacylglycerol lipase ABHD6 (Homo sapiens, UniProt Q9BV23); assay: Inhibition of recombinant human ABHD6 expressed in HEK293 cells by AmplifuTM red dye based fluorescence assay; assay type: cell-based
T1 sequence (Q9BV23 whole entry): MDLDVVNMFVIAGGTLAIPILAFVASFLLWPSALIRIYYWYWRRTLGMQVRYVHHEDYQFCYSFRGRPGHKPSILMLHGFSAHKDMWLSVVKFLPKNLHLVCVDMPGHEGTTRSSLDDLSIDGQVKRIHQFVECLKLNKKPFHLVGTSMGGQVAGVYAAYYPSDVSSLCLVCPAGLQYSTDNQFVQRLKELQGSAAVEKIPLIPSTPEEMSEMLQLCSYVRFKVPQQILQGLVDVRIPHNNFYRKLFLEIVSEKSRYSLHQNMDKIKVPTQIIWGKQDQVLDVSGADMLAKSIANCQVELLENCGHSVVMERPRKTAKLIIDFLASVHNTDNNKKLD
How it was run: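 Membranes from transiently transfected HEK293T cells expressing human ABHD6, 40 μg mL-1 final protein. Real-time coupled fluorescence assay with natural substrate 2-AG (25 μM). Glycerol released is detected via glycerol kinase, glycerol-3-phosphate oxidase and HRP (0.2 U mL-1 each), 0.125 mM ATP and 10 μM Amplifu Red. Assay contains 5% DMSO and 0.5% acetonitrile. pIC50 ± SEM.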

[2] = molecular target: T2, Diacylglycerol lipase-alpha (Mus musculus) (UniProt Q6WQJ1); assay: Inhibition of MB064 labelling of DAGLalpha in mouse brain homogenates at 10 uM pretreated for 30 mins followed by MB064 addition and measured after 20 mins by activity based protein profiling assay relative to control; assay type: tissue-based
T2 sequence (whole entry): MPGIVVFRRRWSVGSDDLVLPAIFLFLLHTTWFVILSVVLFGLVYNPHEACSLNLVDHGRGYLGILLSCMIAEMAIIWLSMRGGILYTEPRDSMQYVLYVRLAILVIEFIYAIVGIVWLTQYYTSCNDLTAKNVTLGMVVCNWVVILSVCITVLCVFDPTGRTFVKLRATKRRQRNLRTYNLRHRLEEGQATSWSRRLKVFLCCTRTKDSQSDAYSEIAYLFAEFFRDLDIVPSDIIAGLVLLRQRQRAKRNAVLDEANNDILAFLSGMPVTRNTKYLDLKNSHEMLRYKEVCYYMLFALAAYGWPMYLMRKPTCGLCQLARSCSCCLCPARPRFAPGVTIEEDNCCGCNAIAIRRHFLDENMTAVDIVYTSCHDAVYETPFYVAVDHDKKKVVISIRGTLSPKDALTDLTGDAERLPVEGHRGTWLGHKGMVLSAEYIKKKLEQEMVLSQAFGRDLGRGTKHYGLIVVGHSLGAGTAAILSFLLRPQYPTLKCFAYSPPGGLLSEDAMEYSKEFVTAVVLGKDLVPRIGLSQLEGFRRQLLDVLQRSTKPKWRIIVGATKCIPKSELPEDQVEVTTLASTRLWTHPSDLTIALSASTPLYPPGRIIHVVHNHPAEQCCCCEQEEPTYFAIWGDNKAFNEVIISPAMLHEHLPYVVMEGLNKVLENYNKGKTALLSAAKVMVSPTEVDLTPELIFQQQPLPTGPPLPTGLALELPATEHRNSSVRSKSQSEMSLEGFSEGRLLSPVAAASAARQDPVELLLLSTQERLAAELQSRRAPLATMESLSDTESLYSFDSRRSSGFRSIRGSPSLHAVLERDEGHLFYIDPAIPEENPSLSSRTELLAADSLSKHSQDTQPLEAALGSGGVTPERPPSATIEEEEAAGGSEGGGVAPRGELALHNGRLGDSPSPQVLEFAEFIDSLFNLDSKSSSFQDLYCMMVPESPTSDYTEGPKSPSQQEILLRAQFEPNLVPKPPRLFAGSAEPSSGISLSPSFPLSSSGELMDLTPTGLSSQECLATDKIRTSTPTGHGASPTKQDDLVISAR
How it was run: (§1)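 Mouse brain membrane proteome preincubated 30 min with inhibitor (10 μM), then labelled with MB064 probe (0.25 μM, 20 min). Readout by gel-based competitive ABPP. Band intensities corrected for protein loading per lane from Coomassie staining. Means ± SEM, n = 3.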

Mus musculus [3] = organism: Mus musculus; assay: Inhibition of MB064 labelling of ABHD16A in mouse brain homogenates at 10 uM pretreated for 30 mins followed by MB064 addition and measured after 20 mins by activity based protein profiling assay; assay type: tissue-based; how it was run: as §1
[4] = molecular target: T3, Epoxide hydrolase 4 (Mus musculus) (UniProt Q6IE26); assay: Inhibition of MB064 labelling of ABHD7 in mouse brain homogenates at 10 uM pretreated for 30 mins followed by MB064 addition and measured after 20 mins by activity based protein profiling assay; assay type: tissue-based; how it was run: as §1
T3 sequence (whole entry): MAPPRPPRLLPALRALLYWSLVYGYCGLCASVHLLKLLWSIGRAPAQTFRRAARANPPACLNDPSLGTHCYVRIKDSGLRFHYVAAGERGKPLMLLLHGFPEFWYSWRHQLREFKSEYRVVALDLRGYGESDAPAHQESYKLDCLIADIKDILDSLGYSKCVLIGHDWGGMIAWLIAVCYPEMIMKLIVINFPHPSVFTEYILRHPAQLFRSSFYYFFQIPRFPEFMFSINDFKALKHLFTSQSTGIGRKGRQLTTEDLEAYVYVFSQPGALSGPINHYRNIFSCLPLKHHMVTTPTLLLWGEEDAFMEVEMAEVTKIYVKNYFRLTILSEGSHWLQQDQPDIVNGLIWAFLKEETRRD

Mus musculus [5] = organism: Mus musculus; assay: Inhibition of FP-TAMRA labelling of FAAH in mouse brain homogenates at 10 uM pretreated for 30 mins followed by FP-TAMRA addition and measured after 20 mins by activity based protein profiling assay; assay type: tissue-based
How it was run: (§2)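 Mouse brain membrane proteome (2 mg mL-1) preincubated 30 min at r.t. with inhibitor (10 μM) or DMSO vehicle, then labelled with TAMRA-FP, 500 nM final, 20 min at r.t. Reaction quenched with Laemmli sample buffer. Readout by gel-based competitive ABPP with Coomassie staining as loading control.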

Mus musculus [6] = organism: Mus musculus; assay: Inhibition of FP-TAMRA labelling of KIAA1363 in mouse brain homogenates at 10 uM pretreated for 30 mins followed by FP-TAMRA addition and measured after 20 mins by activity based protein profiling assay; assay type: tissue-based; how it was run: as §2
[7] = molecular target: T4, Monoglyceride lipase (Mus musculus) (UniProt O35678); assay: Inhibition of FP-TAMRA labelling of MAGL in mouse brain homogenates at 10 uM pretreated for 30 mins followed by FP-TAMRA addition and measured after 20 mins by activity based protein profiling assay; assay type: tissue-based; how it was run: as §2
T4 sequence (whole entry): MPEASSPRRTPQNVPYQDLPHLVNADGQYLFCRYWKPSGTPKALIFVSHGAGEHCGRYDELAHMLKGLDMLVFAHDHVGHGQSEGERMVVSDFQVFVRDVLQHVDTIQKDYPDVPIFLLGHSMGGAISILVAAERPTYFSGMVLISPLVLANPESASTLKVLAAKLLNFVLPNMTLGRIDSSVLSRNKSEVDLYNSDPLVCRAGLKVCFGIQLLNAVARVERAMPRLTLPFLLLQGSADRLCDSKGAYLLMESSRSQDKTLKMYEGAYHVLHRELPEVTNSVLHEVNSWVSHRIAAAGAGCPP

In the case of `O=C(N1C[C@@H](O)C=C[C@@H]1COCc1ccccc1)n1cc(-c2ccc(-c3ccccc3)cc2)nn1`, the IC50 [1] is reported as 10 nM, the inhibition [2] is reported as 85% and the inhibition (Mus musculus [3]) is reported as “Active”. The inhibition [4] was “Active”, the inhibition (Mus musculus [5]) was “Active” and the inhibition (Mus musculus [6]) was “Active”. The inhibition [7] was “Active”.
In the case of `O=C(N1CCC=C[C@@H]1COCc1ccccc1)n1cc(-c2ccc(-c3ccccc3)cc2)nn1`, the IC50 [1] is reported as 12.6 nM and the inhibition [2] is reported as 94%.
Work on `O=C(N1CCCC[C@@H]1COCc1ccccc1)n1cc(-c2ccc(-c3ccccc3)cc2)nn1` yielded an IC50 [1] of 3.16 nM and an inhibition [2] of 96%.
`O=C(N1CCC=C[C@@H]1COCc1ccccc1)n1cc(-c2ccc([N+](=O)[O-])cc2)nn1` was tested, and the IC50 [1] was 31.6 nM, the inhibition [2] was 95% and the inhibition (Mus musculus [3]) was “Active”. The inhibition [4] was “Active”, the inhibition (Mus musculus [5]) was “Active” and the inhibition (Mus musculus [6]) was “Active”. For the same compound, the inhibition [7] was “Active”.
`O=C(N1CCC=C[C@@H]1COCc1ccccc1)n1cc(-c2ccc(Oc3ccccc3)cc2)nn1` gave an IC50 [1] of 6.31 nM and an inhibition [2] of 93%.
`O=C(N1CCC=C[C@@H]1COCc1ccccc1)n1cc(-c2ccccc2)nn1` was tested, and the IC50 [1] was 158 nM, the inhibition [2] was 89% and the inhibition (Mus musculus [3]) was “Active”. The inhibition [4] was “Active”, the inhibition (Mus musculus [5]) was “Active” and the inhibition (Mus musculus [6]) was “Active”. The inhibition [7] was “Active”.
Compound `O=C(N1CCC=C[C@@H]1COCc1ccccc1)n1cc(-c2ccc(Br)cc2)nn1` has an IC50 [1] of 15.8 nM and an inhibition [2] of 93%.
